Results collected from several papers.
Lines come from different studies, so protocols differ.
Target: Phosphatidylinositol 4-kinase beta (PI4KB, Homo sapiens, UniProt Q9UBF8)

CN(c1nccc(-c2cnn3ncccc23)n1)C1CC1 — remaining binding (binding; 1 µM): 100%
CNCc1ccccc1-c1csc([C@@H](C)Nc2nc(C)nc3cc(OC)c(OC)cc23)c1 — remaining binding (cell-free assay, competition with immobilised ligand; 1 µM): 82%
Cc1cnn2ncc(-c3ccnc(N(C)C)n3)c2c1 — remaining binding (binding; 1 µM): 56%
CSc1cccnc1N1CCN(Cc2nc3ccccc3[nH]2)CC1 — remaining binding (cell-free assay, competition with immobilised ligand; 1 µM): 73%
O=C(NCCCN1CCOCC1)c1ccc(Nc2ncc(Cl)c(-c3ccc(Cl)s3)n2)cc1 — remaining binding (binding, competition with immobilised ligand; 1 µM): 100%
C=CC(=O)N1CCC(C(=O)NCC(=O)N2CCN(c3nc(-c4cnc(N)nc4C(F)F)nc(N4CCOCC4)n3)CC2)CC1 — remaining binding (binding, competition with immobilised ligand; 1 µM): 100%
C[C@@H](c1ccc(-n2cnc3c(N)ncnc32)cc1)N1CCc2nn(C)c(Cc3ccccc3)c2C1=O — remaining binding (binding, competition with immobilised ligand; 0.1 µM): 42%
COc1cnc(Nc2cccc(S(N)(=O)=O)c2)nc1N1CCN(c2ccccc2)CC1 — remaining binding (binding, competition with immobilised ligand; 1 µM): 53%
CN(CCCC(F)(F)F)c1nccc(-c2cnn3ncccc23)n1 — remaining binding (binding; 1 µM): 100%
O=C(NCC1CCOCC1)c1n[nH]cc1NC(=O)c1c(F)cccc1F — remaining binding (binding, competition with immobilised ligand; 1 µM): 92%
CN(C)c1nccc(-c2cnc3ncccn23)n1 — remaining binding (binding; 1 µM): 79%
COc1ncc2cc3ccccc3nc2c1C#N — remaining binding (cell-free assay, competition with immobilised ligand; 5 µM): 25%
c1cnn2ncc(-c3ccnc(N4CCC45COC5)n3)c2c1 — remaining binding (binding; 1 µM): 12%
CC(C)CC(=O)N1CCc2nc(-c3ccc(Br)cc3)nc(N(C)Cc3ccccc3)c2C1 — remaining binding (cell-free assay, competition with immobilised ligand; 0.1 µM): 100%
Cc1cnc(Nc2ccc(C(=O)N3CCC(N4CCCC4)CC3)cc2)nc1-c1cc2ccccc2s1 — remaining binding (binding, competition with immobilised ligand; 1 µM): 77%
FC(F)(F)c1ccc2c(c1)nc(-c1cccnc1)n2C1CC1 — remaining binding (cell-free assay, competition with immobilised ligand; 1 µM): 94%
C[C@H]1CCN(c2nccc(-c3cnn4ncccc34)n2)C1 — remaining binding (binding; 1 µM): 19%
O=C(c1ccc(Nc2ncc(Cl)c(-c3cc4ccccc4s3)n2)cc1)N1CCC(N2CCCC2)CC1 — remaining binding (binding, competition with immobilised ligand; 1 µM): 76%
Nc1c(C(=O)NCc2ccc(C(=O)NCCCC3CCCCC3)cc2)cnn1-c1ccccc1 — remaining binding (cell-free assay, competition with immobilised ligand; 0.1 µM): 100%
N[C@H]1CCN(c2nccc(-c3cnn4ncccc34)n2)C1 — remaining binding (binding; 1 µM): 100%
O=C(N1CCS(=O)(=O)CC1)N1C[C@H](c2ccc(OC(F)(F)F)cc2)C[C@H](c2nc(C3CC3)no2)C1 — remaining binding (cell-free assay, competition with immobilised ligand; 1 µM): 100%
COc1cnc(Nc2cccc(S(N)(=O)=O)c2)nc1N1CCN(c2ccccc2)C(=O)C1 — remaining binding (binding, competition with immobilised ligand; 1 µM): 13%
